Source: ChEMBL document CHEMBL1153925, “Synthesis, characterization and biological activity of ring-substituted 6-benzylamino-9-tetrahydropyran-2-yl and 9-tetrahydrofuran-2-ylpurine derivatives” (Bioorg Med Chem, 2009)

Test system: not listed separately
Experiment: Stability assessed as free base release at pH 4 after 24 hr by HPLC-PDA method
Format: physicochemical
Conditions: pH 4, 24 h
How it was run: (§1)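 10^-2 M methanol solution diluted to 10^-4 M in McIlvaine buffer at pH 3, 4, 5, 6 or 7, then incubated at 25 °C. Direct injection onto reversed-phase C18 after 1 h and again after 24 h. Methanol/15 mM formic acid (pH 4, ammonium) gradient at 0.3 mL/min, PDA at 270 nm. Parent and released free base (m-topolin) reported as peak area %.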
For `Oc1cccc(CNc2ncnc3c2ncn3C2CCCO2)c1` (stereo not drawn), the Activity was 62.5%.

Test system: not listed separately
Experiment: Stability assessed as compound peak area at pH 5 after 1 hr by HPLC-PDA method
Format: physicochemical
Conditions: read-out: Stability
How it was run: as §1
`Oc1cccc(CNc2ncnc3c2ncn3C2CCCO2)c1` (stereo not drawn) showed a remaining at 1 h of 99.5%.

Test system: not listed separately
Experiment: Stability assessed as free base release at pH 6 after 24 hr by HPLC-PDA method
Format: physicochemical
Conditions: pH 6, 24 h
How it was run: as §1
With `Oc1cccc(CNc2ncnc3c2ncn3C2CCCO2)c1` (stereo not drawn) the Activity was 0.6%.

Test system: not listed separately
Experiment: Stability assessed as compound peak area at pH 3 after 1 hr by HPLC-PDA method
Format: physicochemical
Conditions: read-out: Stability
How it was run: as §1
`Oc1cccc(CNc2ncnc3c2ncn3C2CCCO2)c1` (stereo not drawn) showed a remaining at 1 h of 63.8%.

Test system: not listed separately
Experiment: Stability assessed as compound peak area at pH 5 after 24 hrs by HPLC-PDA method
Format: physicochemical
Conditions: read-out: Stability
How it was run: as §1
With `Oc1cccc(CNc2ncnc3c2ncn3C2CCCO2)c1` (stereo not drawn) the remaining at 24 h was 90.8%.

Test system: not listed separately
Experiment: Stability assessed as compound peak area at pH 4 after 24 hrs by HPLC-PDA method
Format: physicochemical
Conditions: read-out: Stability
How it was run: as §1
For `Oc1cccc(CNc2ncnc3c2ncn3C2CCCO2)c1` (stereo not drawn), the remaining at 24 h was 37.5%.

Test system: Nicotiana tabacum
Experiment: Cytokinin activity in tobacco callus assessed as stimulation of callus growth at 1 uM relative to 6-benzylaminopurine
Format: functional
Conditions: not given
Work on `COc1ccccc1CNc1ncnc2c1ncn2C1CCCCO1` (stereo not drawn) yielded an Activity of 93%. Work on `c1ccc(CNc2ncnc3c2ncn3C2CCCCO2)cc1` (stereo not drawn) yielded an Activity of 102%. `COc1cccc(CNc2ncnc3c2ncn3C2CCCCO2)c1` (stereo not drawn) gave an Activity of 90%. Compound `Oc1cccc(CNc2ncnc3c2ncn3C2CCCO2)c1` (stereo not drawn) has an Activity of 87%. For `c1ccc(CNc2ncnc3c2ncn3C2CCCO2)cc1` (stereo not drawn), the Activity was 95%. With `COc1cccc(CNc2ncnc3c2ncn3C2CCCO2)c1` (stereo not drawn) the Activity was 96%. With `COc1ccc(CNc2ncnc3c2ncn3C2CCCO2)cc1` (stereo not drawn) the Activity was 7%. `COc1ccc(CNc2ncnc3c2ncn3C2CCCO2)cc1OC` (stereo not drawn) gave an Activity of 3%.

Test system: not listed separately
Experiment: Stability assessed as free base release at pH 5 after 24 hr by HPLC-PDA method
Format: physicochemical
Conditions: pH 5, 24 h
How it was run: as §1
`Oc1cccc(CNc2ncnc3c2ncn3C2CCCO2)c1` (stereo not drawn) gave an Activity of 9.2%.

Test system: not listed separately
Experiment: Stability assessed as compound peak area at pH 6 after 24 hrs by HPLC-PDA method
Format: physicochemical
Conditions: read-out: Stability
How it was run: as §1
Compound `Oc1cccc(CNc2ncnc3c2ncn3C2CCCO2)c1` (stereo not drawn) has a remaining at 24 h of 99.4%.

Test system: not listed separately
Experiment: Stability assessed as free base release at pH 6 after 1 hr by HPLC-PDA method
Format: physicochemical
Conditions: pH 6, 1 h
How it was run: as §1
`Oc1cccc(CNc2ncnc3c2ncn3C2CCCO2)c1` (stereo not drawn) showed an Activity of 0.4%.

Test system: not listed separately
Experiment: Stability assessed as compound peak area at pH 6 after 1 hr by HPLC-PDA method
Format: physicochemical
Conditions: read-out: Stability
How it was run: as §1
Compound `Oc1cccc(CNc2ncnc3c2ncn3C2CCCO2)c1` (stereo not drawn) has a remaining at 1 h of 99.6%.

Test system: not listed separately
Experiment: Stability assessed as free base release at pH 3 after 1 hr by HPLC-PDA method
Format: physicochemical
Conditions: pH 3, 1 h
How it was run: as §1
For `Oc1cccc(CNc2ncnc3c2ncn3C2CCCO2)c1` (stereo not drawn), the Activity was 36.2%.

Test system: not listed separately
Experiment: Stability assessed as free base release at pH 7 after 24 hr by HPLC-PDA method
Format: physicochemical
Conditions: pH 7, 24 h
How it was run: as §1
`Oc1cccc(CNc2ncnc3c2ncn3C2CCCO2)c1` (stereo not drawn) showed an Activity of 0.3%.

Test system: Triticum aestivum
Experiment: Cytokinin activity in wheat leaf assessed as stimulation of retention of chlorophyll in excised leaves at 0.1 mM relative to 6-benzylaminopurine
Format: functional
Conditions: not given
For `COc1ccccc1CNc1ncnc2c1ncn2C1CCCCO1` (stereo not drawn), the Activity was 104%. Work on `c1ccc(CNc2ncnc3c2ncn3C2CCCCO2)cc1` (stereo not drawn) yielded an Activity of 104%. `COc1cccc(CNc2ncnc3c2ncn3C2CCCCO2)c1` (stereo not drawn) gave an Activity of 72%. `Oc1cccc(CNc2ncnc3c2ncn3C2CCCO2)c1` (stereo not drawn) gave an Activity of 131%. In the case of `c1ccc(CNc2ncnc3c2ncn3C2CCCO2)cc1` (stereo not drawn), the Activity is reported as 107%. With `COc1cccc(CNc2ncnc3c2ncn3C2CCCO2)c1` (stereo not drawn) the Activity was 82%. With `COc1ccc(CNc2ncnc3c2ncn3C2CCCO2)cc1` (stereo not drawn) the Activity was 16%. `COc1ccc(CNc2ncnc3c2ncn3C2CCCO2)cc1OC` (stereo not drawn) gave an Activity of 7%.

Test system: not listed separately
Experiment: Stability assessed as compound peak area at pH 3 after 24 hrs by HPLC-PDA method
Format: physicochemical
Conditions: read-out: Stability
How it was run: as §1
In the case of `Oc1cccc(CNc2ncnc3c2ncn3C2CCCO2)c1` (stereo not drawn), the remaining at 24 h is reported as 0.3%.

Test system: BJ
Experiment: Cytotoxicity against human BJ cells after 72 hrs by MTT assay
Format: ADME, cell-based
Conditions: not given
With `COc1ccccc1CNc1ncnc2c1ncn2C1CCCCO1` (stereo not drawn) the IC50 was over 100 µM. `c1ccc(CNc2ncnc3c2ncn3C2CCCCO2)cc1` (stereo not drawn) gave an IC50 of over 100 µM. In the case of `COc1cccc(CNc2ncnc3c2ncn3C2CCCCO2)c1` (stereo not drawn), the IC50 is reported as over 100 µM. For `Oc1cccc(CNc2ncnc3c2ncn3C2CCCO2)c1` (stereo not drawn), the IC50 was over 100 µM. `c1ccc(CNc2ncnc3c2ncn3C2CCCO2)cc1` (stereo not drawn) gave an IC50 of over 100 µM. `COc1cccc(CNc2ncnc3c2ncn3C2CCCO2)c1` (stereo not drawn) gave an IC50 of over 100 µM. `COc1ccc(CNc2ncnc3c2ncn3C2CCCO2)cc1` (stereo not drawn) showed an IC50 of over 100 µM. `COc1ccc(CNc2ncnc3c2ncn3C2CCCO2)cc1OC` (stereo not drawn) showed an IC50 of over 100 µM.

Test system: Amaranthus
Experiment: Cytokinin activity in cotyledons assessed as dark induction of betacyanin synthesis at 100 uM relative to 6-benzylaminopurine
Format: functional
Conditions: not given
Work on `COc1ccccc1CNc1ncnc2c1ncn2C1CCCCO1` (stereo not drawn) yielded an Activity of 84%. `c1ccc(CNc2ncnc3c2ncn3C2CCCCO2)cc1` (stereo not drawn) showed an Activity of 114%. In the case of `COc1cccc(CNc2ncnc3c2ncn3C2CCCCO2)c1` (stereo not drawn), the Activity is reported as 76%. `Oc1cccc(CNc2ncnc3c2ncn3C2CCCO2)c1` (stereo not drawn) gave an Activity of 82%. Compound `c1ccc(CNc2ncnc3c2ncn3C2CCCO2)cc1` (stereo not drawn) has an Activity of 109%. For `COc1cccc(CNc2ncnc3c2ncn3C2CCCO2)c1` (stereo not drawn), the Activity was 123%. Compound `COc1ccc(CNc2ncnc3c2ncn3C2CCCO2)cc1` (stereo not drawn) has an Activity of 25%. Work on `COc1ccc(CNc2ncnc3c2ncn3C2CCCO2)cc1OC` (stereo not drawn) yielded an Activity of 5%.

Test system: MCF7
Experiment: Cytotoxicity against human MCF7 cells after 72 hrs by Calcein AM assay
Format: ADME, cell-based
Conditions: MCF7, 72 h
For `COc1ccccc1CNc1ncnc2c1ncn2C1CCCCO1` (stereo not drawn), the IC50 was over 100 µM. Compound `c1ccc(CNc2ncnc3c2ncn3C2CCCCO2)cc1` (stereo not drawn) has an IC50 of over 100 µM. `COc1cccc(CNc2ncnc3c2ncn3C2CCCCO2)c1` (stereo not drawn) gave an IC50 of 97 µM. `Oc1cccc(CNc2ncnc3c2ncn3C2CCCO2)c1` (stereo not drawn) gave an IC50 of over 100 µM. For `c1ccc(CNc2ncnc3c2ncn3C2CCCO2)cc1` (stereo not drawn), the IC50 was over 100 µM. `COc1cccc(CNc2ncnc3c2ncn3C2CCCO2)c1` (stereo not drawn) gave an IC50 of over 100 µM. In the case of `COc1ccc(CNc2ncnc3c2ncn3C2CCCO2)cc1` (stereo not drawn), the IC50 is reported as over 100 µM. Compound `COc1ccc(CNc2ncnc3c2ncn3C2CCCO2)cc1OC` (stereo not drawn) has an IC50 of over 100 µM.

Test system: not listed separately
Experiment: Stability assessed as free base release at pH 5 after 1 hr by HPLC-PDA method
Format: physicochemical
Conditions: pH 5, 1 h
How it was run: as §1
For `Oc1cccc(CNc2ncnc3c2ncn3C2CCCO2)c1` (stereo not drawn), the Activity was 0.5%.

Test system: K562
Experiment: Cytotoxicity against human K562 cells after 72 hrs by Calcein AM assay
Format: ADME, cell-based
Conditions: K562, 72 h
`COc1ccccc1CNc1ncnc2c1ncn2C1CCCCO1` (stereo not drawn) gave an IC50 of 97 µM. `c1ccc(CNc2ncnc3c2ncn3C2CCCCO2)cc1` (stereo not drawn) showed an IC50 of over 100 µM. `COc1cccc(CNc2ncnc3c2ncn3C2CCCCO2)c1` (stereo not drawn) showed an IC50 of 61 µM. With `Oc1cccc(CNc2ncnc3c2ncn3C2CCCO2)c1` (stereo not drawn) the IC50 was over 100 µM. In the case of `c1ccc(CNc2ncnc3c2ncn3C2CCCO2)cc1` (stereo not drawn), the IC50 is reported as over 100 µM. In the case of `COc1cccc(CNc2ncnc3c2ncn3C2CCCO2)c1` (stereo not drawn), the IC50 is reported as over 100 µM. In the case of `COc1ccc(CNc2ncnc3c2ncn3C2CCCO2)cc1` (stereo not drawn), the IC50 is reported as over 100 µM. `COc1ccc(CNc2ncnc3c2ncn3C2CCCO2)cc1OC` (stereo not drawn) gave an IC50 of over 100 µM.

Test system: not listed separately
Experiment: Stability assessed as compound peak area at pH 7 after 1 hr by HPLC-PDA method
Format: physicochemical
Conditions: read-out: Stability
How it was run: as §1
Work on `Oc1cccc(CNc2ncnc3c2ncn3C2CCCO2)c1` (stereo not drawn) yielded a remaining at 1 h of 99.7%.

Test system: not listed separately
Experiment: Stability assessed as compound peak area at pH 7 after 24 hrs by HPLC-PDA method
Format: physicochemical
Conditions: read-out: Stability
How it was run: as §1
In the case of `Oc1cccc(CNc2ncnc3c2ncn3C2CCCO2)c1` (stereo not drawn), the remaining at 24 h is reported as 99.7%.

Test system: not listed separately
Experiment: Stability assessed as free base release at pH 7 after 1 hr by HPLC-PDA method
Format: physicochemical
Conditions: pH 7, 1 h
How it was run: as §1
With `Oc1cccc(CNc2ncnc3c2ncn3C2CCCO2)c1` (stereo not drawn) the Activity was 0.3%.

Test system: not listed separately
Experiment: Stability assessed as compound peak area at pH 4 after 1 hr by HPLC-PDA method
Format: physicochemical
Conditions: read-out: Stability
How it was run: as §1
`Oc1cccc(CNc2ncnc3c2ncn3C2CCCO2)c1` (stereo not drawn) gave a remaining at 1 h of 97.2%.

Test system: not listed separately
Experiment: Stability assessed as free base release at pH 4 after 1 hr by HPLC-PDA method
Format: physicochemical
Conditions: pH 4, 1 h
How it was run: as §1
In the case of `Oc1cccc(CNc2ncnc3c2ncn3C2CCCO2)c1` (stereo not drawn), the Activity is reported as 2.8%.

Test system: not listed separately
Experiment: Stability assessed as free base release at pH 3 after 24 hr by HPLC-PDA method
Format: physicochemical
Conditions: pH 3, 24 h
How it was run: as §1
For `Oc1cccc(CNc2ncnc3c2ncn3C2CCCO2)c1` (stereo not drawn), the Activity was 99.7%.
